# Measured values as given in ChEMBL document CHEMBL4689842, “EUbOPEN Chemogenomics Library wave 1” (2021).
# Where “and” joins values, the source holds several entries; their conditions need not be identical. Identical values can stand only once.
# What was measured:
# HEK-293T = assay: Multiplex assay against HEK293T; format: toxicity, cell-based; details: human, 10 µM, compound concentration 10 uM;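 on Population Tubulin-Different-Phenotype (%): share of the cells with healthy nuclei that show this phenotype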
# Method in brief: (§1)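 Compound was added to live cells that had been stained at seeding with Hoechst33342, BioTracker Green Microtubule Cytoskeleton Dye, MitoTracker Red and Annexin V Alexa Fluor 680, and imaging followed on a CQ1 microscope at 37°C and 5% CO2. CellPathfinder machine-learning gating divided cells into Hoechst high-intensity objects or normal cells, normal cells into healthy, pyknosed or fragmented nuclei, and pyknosed cells into mitotic or apoptotic. Tubulin, mitochondrial-mass and membrane-permeability phenotypes are per cents of healthy-nucleus cells.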
# Fibroblast = assay: Multiplex assay against human fibroblast; format: toxicity, cell-based; details: 10 µM, compound concentration 10 uM; method in brief: as §1
smiles,measurement,setting,value
C1=N/C2=N/c3ccc(OCCN4CCCC4)c(c3)COC/C=C\COCc3cccc(c3)C(=C1)N2,Population Fragmented Nuclei (%),"HEK-293T; 24 h, replicate 1",30% and 38% and 21%
same,Population Hoechst High Intensity Objects (%),"HEK-293T; 24 h, replicate 1",20% and 21% and 14%
same,Population Membrane Permeable-Phenotype (%),"HEK-293T; 24 h, replicate 1",0% and 19% and 7%
same,Population Normal (%),"HEK-293T; 24 h, replicate 1",79% and 78% and 85%
same,Population Pyknosed Nuclei (%),"HEK-293T; 24 h, replicate 1",69% and 45% and 44%
same,Total Cell Count,"HEK-293T; 24 h, replicate 1",253 and 698 and 607
same,Population Hoechst High Intensity Objects (%),"HEK-293T; 24 h, replicate 2",19% and 13% and 7%
same,Population Mitochondria Different-Phenotype (%),"HEK-293T; 24 h, replicate 2",69% and 78% and 54%
same,Population Normal (%),"HEK-293T; 24 h, replicate 2",80% and 86% and 92%
same,Population Pyknosed Nuclei (%),"HEK-293T; 24 h, replicate 2",79% and 55% and 35%
same,Population Tubulin-Different-Phenotype (%),"HEK-293T; 24 h, replicate 2",100% and 87% and 94%
same,Population Apoptotic (%),"HEK-293T; 48 h, replicate 1",87%
same,Population Fragmented Nuclei (%),"HEK-293T; 48 h, replicate 1",37%
same,Population Healthy Nuclei (%),"HEK-293T; 48 h, replicate 1",0%
same,Population Hoechst High Intensity Objects (%),"HEK-293T; 48 h, replicate 1",26%
same,Population Membrane Permeable-Phenotype (%),"HEK-293T; 48 h, replicate 1",0%
same,Population Mitochondria Different-Phenotype (%),"HEK-293T; 48 h, replicate 1",0%
same,Population Mitotic Cells (%),"HEK-293T; 48 h, replicate 1",12%
same,Population Normal (%),"HEK-293T; 48 h, replicate 1",73%
same,Population Pyknosed Nuclei (%),"HEK-293T; 48 h, replicate 1",62%
same,Population Tubulin-Different-Phenotype (%),"HEK-293T; 48 h, replicate 1",0%
same,Total Cell Count,"HEK-293T; 48 h, replicate 1",253
same,Population Fragmented Nuclei (%),"HEK-293T; 48 h, replicate 2",17%
same,Population Healthy Nuclei (%),"HEK-293T; 48 h, replicate 2",18%
same,Population Hoechst High Intensity Objects (%),"HEK-293T; 48 h, replicate 2",15%
same,Population Membrane Permeable-Phenotype (%),"HEK-293T; 48 h, replicate 2",3%
same,Population Mitochondria Different-Phenotype (%),"HEK-293T; 48 h, replicate 2",81%
same,Population Normal (%),"HEK-293T; 48 h, replicate 2",84%
same,Population Pyknosed Nuclei (%),"HEK-293T; 48 h, replicate 2",64%
same,Population Tubulin-Different-Phenotype (%),"HEK-293T; 48 h, replicate 2",96%
same,Total Cell Count,"HEK-293T; 48 h, replicate 2",212
same,Population Apoptotic (%),"Fibroblast; 12 h, replicate 1",82% and 50% and 69%
same,Population Fragmented Nuclei (%),"Fibroblast; 12 h, replicate 1",23% and 19% and 32%
same,Population Hoechst High Intensity Objects (%),"Fibroblast; 12 h, replicate 1",13% and 8% and 12%
same,Population Membrane Permeable-Phenotype (%),"Fibroblast; 12 h, replicate 1",0% and 2% and 3%
same,Population Mitotic Cells (%),"Fibroblast; 12 h, replicate 1",17% and 49% and 30%
same,Population Normal (%),"Fibroblast; 12 h, replicate 1",86% and 91% and 87%
same,Population Apoptotic (%),"Fibroblast; 12 h, replicate 2",68% and 44% and 90%
same,Population Fragmented Nuclei (%),"Fibroblast; 12 h, replicate 2",66% and 46% and 29%
same,Population Normal (%),"Fibroblast; 12 h, replicate 2",60% and 68% and 89%
same,Population Pyknosed Nuclei (%),"Fibroblast; 12 h, replicate 2",24% and 18% and 53%
same,Total Cell Count,"Fibroblast; 12 h, replicate 2",108 and 72 and 71
same,Population Apoptotic (%),"Fibroblast; 24 h, replicate 1",82% and 61% and 58%
same,Population Fragmented Nuclei (%),"Fibroblast; 24 h, replicate 1",35% and 32% and 34%
same,Population Hoechst High Intensity Objects (%),"Fibroblast; 24 h, replicate 1",15% and 6% and 13%
same,Population Mitotic Cells (%),"Fibroblast; 24 h, replicate 1",17% and 38% and 41%
same,Population Normal (%),"Fibroblast; 24 h, replicate 1",84% and 93% and 86%
same,Population Tubulin-Different-Phenotype (%),"Fibroblast; 24 h, replicate 1",54% and 82%
same,Population Apoptotic (%),"Fibroblast; 24 h, replicate 2",92% and 57% and 96%
same,Population Hoechst High Intensity Objects (%),"Fibroblast; 24 h, replicate 2",37% and 28% and 32%
same,Population Normal (%),"Fibroblast; 24 h, replicate 2",62% and 71% and 67%
same,Total Cell Count,"Fibroblast; 24 h, replicate 2",98 and 77 and 69
same,Population Apoptotic (%),"Fibroblast; 48 h, replicate 1",87%
same,Population Fragmented Nuclei (%),"Fibroblast; 48 h, replicate 1",50%
same,Population Healthy Nuclei (%),"Fibroblast; 48 h, replicate 1",24%
same,Population Hoechst High Intensity Objects (%),"Fibroblast; 48 h, replicate 1",20%
same,Population Membrane Permeable-Phenotype (%),"Fibroblast; 48 h, replicate 1",25%
same,Population Mitochondria Different-Phenotype (%),"Fibroblast; 48 h, replicate 1",31%
same,Population Mitotic Cells (%),"Fibroblast; 48 h, replicate 1",12%
same,Population Normal (%),"Fibroblast; 48 h, replicate 1",79%
same,Population Pyknosed Nuclei (%),"Fibroblast; 48 h, replicate 1",24%
same,Population Tubulin-Different-Phenotype (%),"Fibroblast; 48 h, replicate 1",50%
same,Total Cell Count,"Fibroblast; 48 h, replicate 1",82
same,Population Apoptotic (%),"Fibroblast; 48 h, replicate 2",94%
same,Population Fragmented Nuclei (%),"Fibroblast; 48 h, replicate 2",68%
same,Population Healthy Nuclei (%),"Fibroblast; 48 h, replicate 2",5%
same,Population Hoechst High Intensity Objects (%),"Fibroblast; 48 h, replicate 2",14%
same,Population Membrane Permeable-Phenotype (%),"Fibroblast; 48 h, replicate 2",0%
same,Population Mitochondria Different-Phenotype (%),"Fibroblast; 48 h, replicate 2",100%
same,Population Mitotic Cells (%),"Fibroblast; 48 h, replicate 2",5%
same,Population Normal (%),"Fibroblast; 48 h, replicate 2",85%
same,Population Pyknosed Nuclei (%),"Fibroblast; 48 h, replicate 2",25%
same,Population Tubulin-Different-Phenotype (%),"Fibroblast; 48 h, replicate 2",75%
same,Total Cell Count,"Fibroblast; 48 h, replicate 2",78
